Results reported in ChEMBL document CHEMBL1629555, “Antimalarial activity of phenylthiazolyl-bearing hydroxamate-based histone deacetylase inhibitors” (Antimicrob Agents Chemother, 2008).
Activity calls are given as the source filed them. The rule behind the calls is not given here.

Legend:
[1] = test system: Plasmodium falciparum; assay: Antimalarial activity against drug-resistant Plasmodium falciparum D6 infected in Aotus lemurinus lemurinus monkey; format: functional, organism-based
[2] = test system: Plasmodium falciparum; assay: Antimalarial activity against drug-resistant Plasmodium falciparum TM90C2A; format: functional, organism-based
[3] = Cytotoxicity against mouse RAW264.7 cells by MTT assay; format: cell-based; details: read-out: LD50 (the source's name)
In short: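 LC50 in RAW macrophages was determined by MTT assay, given as the mean of 2–4 experiments with range. Selectivity index = RAW LC50 / lowest P. falciparum IC50.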

[4] = test system: Plasmodium falciparum; assay: Antimalarial activity against Plasmodium falciparum at 1 nM assessed as parasite growth after 3.5 hrs; format: functional
In short: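 Infected erythrocytes were exposed to compound for 3.5 h, washed, and returned to culture. Parasite growth was compared with matched controls after 48 h.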

[5] = Inhibition of histone deacetylase assessed as alteration of histone H3 acetylation by cell-based assay
In short: (§1)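 About 3 × 10^9 erythrocytes infected with late-trophozoite P. falciparum 3D7 were exposed to compound or to DMSO vehicle for 3.5 h at 37°C, and an untreated sample was taken at the start. Histones were extracted, about 6 × 10^8 parasites were loaded per lane on SDS–15% PAGE, and loading was checked by silver stain. Western blots were probed with anti-tetraacetyl-H4 and anti-diacetyl-H3 antisera and detected by ECL.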

[6] = test system: Plasmodium berghei; assay: Antimalarial activity against Plasmodium berghei infected in mouse assessed as effect on cure rate at single dose of 80 mg/kg/day, po for 3 days; format: functional, organism-based
In short: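 Mice were infected ip with 10^6 P. berghei-parasitized erythrocytes. The compound was given in hydroxyethylcellulose-Tween 20 vehicle, 5 mice per group, starting on day 3 post-infection. Regimens were once-daily or split daily oral doses over 3 days, subcutaneous dosing, or dosing over 7 days. Read-outs were posttreatment parasitemia on day 6 as a fraction of controls and the number of mice cured.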

[7] = test system: Plasmodium berghei; assay: Antimalarial activity against Plasmodium berghei infected in mouse assessed as parasitemia level at 52 mg/kg/day for 3 days measured on day 3 in presence of 64 mg/kg/day chloroquine (reference value: 0.46%); format: functional
In short: (§2)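 Mice were infected ip with 10^6 P. berghei-parasitized erythrocytes. The compound was given orally once daily on days 3, 4 and 5 post-infection in hydroxyethylcellulose-Tween 20 vehicle, alone or together with chloroquine, with 5 mice per dose group. Parasitemia (%) was read on days 3 and 6, and cures were counted as animals cured out of 5.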

[8] = test system: Plasmodium berghei; assay: Antimalarial activity against Plasmodium berghei infected in mouse assessed as parasitemia level at 160 mg/kg/day for 3 days measured on day 6 in presence of 2 mg/kg/day chloroquine (reference value: 37%); format: functional; in short: as §2
[9] = test system: Plasmodium berghei; assay: Antimalarial activity against Plasmodium berghei infected in mouse assessed as parasitemia level at 3.2 mg/kg/day for 3 days measured on day 6 in presence of 4 mg/kg/day chloroquine (reference value: 37%); format: functional
[10] = test system: Mus musculus; assay: Toxicity in Plasmodium berghei-infected mouse assessed as mortality at single dose of 80 mg/kg/day, po for 3 days; format: organism-based; design: route oral; details: in vivo, 72 h
[11] = Half life in human liver microsome by LC/MS analysis; format: ADME; details: liver microsomes
[12] = AUC in ICR mouse at 50 mg/kg/day, po by LC/MS analysis; format: ADME, organism-based; design: route oral; details: plasma
In short: (§3)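 Male ICR mice, 8 weeks old, got one 50 mg/kg dose either orally or subcutaneously, with three groups of six mice per route. One mouse per group was killed at 15, 30 and 60 min and at 3, 6 and 24 h. Plasma was deproteinized with 2 volumes of acetonitrile and analysed by LC-MS/MS on a C18 column against 0–500 ng/ml standards, with parent and acid metabolite measured in the same sample. Each six-mouse group was treated as one "animal" and fitted to a two-compartment model. AUC was taken by the linear trapezoidal rule extrapolated to infinity, and Cmax and Tmax were read per "animal".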

[13] = AUC in ICR mouse at 50 mg/kg/day, sc by LC/MS analysis; format: ADME, organism-based; design: route subcutaneous; details: plasma; in short: as §3
[14] = test system: Plasmodium berghei; assay: Antimalarial activity against Plasmodium berghei infected in mouse assessed as parasitemia level at 3.2 mg/kg/day for 3 days measured on day 3 (reference value: 0.46%); format: functional
[15] = test system: Plasmodium berghei; assay: Antimalarial activity against Plasmodium berghei infected in mouse assessed as parasitemia level at 160 mg/kg/day for 3 days measured on day 6 (reference value: 37%); format: functional; in short: as §2
[16] = test system: Plasmodium berghei; assay: Antimalarial activity against Plasmodium berghei infected in mouse assessed as parasitemia level at 0.32 mg/kg/day for 3 days measured on day 6 (reference value: 37%); format: functional
[17] = test system: Plasmodium berghei; assay: Antimalarial activity against Plasmodium berghei infected in mouse assessed as effect on cure rate at 320 mg/kg/day for 3 days; format: functional, organism-based; in short: as §2
[18] = test system: Plasmodium falciparum; assay: Antimicrobial activity against Plasmodium falciparum W2 at […] in presence of mefloquine; format: functional
In short: (§4)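 In vitro fixed-ratio isobologram using a SYBR green I fluorescence assay. […] IC50s were standardized and FIC50 and ΣFIC50 calculated by the Berenbaum method. Reported as the average ΣFIC across dilutions or the average maximum ΣFIC, from at least 2 experiments.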

[19] = test system: Plasmodium falciparum; assay: Antimicrobial activity against Plasmodium falciparum W2 at […] in presence of azithromycin; format: functional; in short: as §4
[20] = test system: Plasmodium falciparum; assay: Antimicrobial activity against Plasmodium falciparum W2 at […] in presence of artemisinin; format: functional; in short: as §4
[21] = molecular target: T1, Histone deacetylase (Plasmodium falciparum 3D7) (UniProt Q7K6A1); assay: Inhibition of Plasmodium falciparum 3D7 histone deacetylase infected in human erythrocytes assessed as alteration of histone H3 acetylation after 3.5 hrs by SDS-PAGE; format: cell-based; in short: as §1
T1 sequence (whole entry): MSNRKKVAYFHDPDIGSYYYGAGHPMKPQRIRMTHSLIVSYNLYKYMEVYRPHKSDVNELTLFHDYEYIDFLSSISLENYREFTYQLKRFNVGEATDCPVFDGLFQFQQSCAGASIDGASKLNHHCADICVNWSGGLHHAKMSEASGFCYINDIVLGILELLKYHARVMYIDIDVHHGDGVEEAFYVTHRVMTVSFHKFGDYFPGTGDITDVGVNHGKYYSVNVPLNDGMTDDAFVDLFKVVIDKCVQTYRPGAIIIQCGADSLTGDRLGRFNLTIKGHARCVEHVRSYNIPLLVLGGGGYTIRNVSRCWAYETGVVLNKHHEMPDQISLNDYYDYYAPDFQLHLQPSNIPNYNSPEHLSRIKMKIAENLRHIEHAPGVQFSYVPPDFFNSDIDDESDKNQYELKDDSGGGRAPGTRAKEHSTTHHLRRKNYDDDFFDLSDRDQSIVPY

[22] = test system: Plasmodium berghei; assay: Antimalarial activity against Plasmodium berghei infected in mouse assessed as parasitemia level at 3.2 mg/kg/day for 3 days measured on day 3 in presence of 4 mg/kg/day chloroquine (reference value: 0.46%); format: functional
[23] = test system: Plasmodium berghei; assay: Antimalarial activity against Plasmodium berghei infected in mouse assessed as parasitemia level at 0.32 mg/kg/day for 3 days measured on day 3 in presence of 4 mg/kg/day chloroquine (reference value: 0.46%); format: functional
[24] = test system: Plasmodium berghei; assay: Antimalarial activity against Plasmodium berghei infected in mouse assessed as parasitemia level at 12.8 mg/kg/day for 3 days measured on day 3 in presence of 16 mg/kg/day chloroquine (reference value: 0.46%); format: functional; in short: as §2
[25] = test system: Plasmodium berghei; assay: Antimalarial activity against Plasmodium berghei infected in mouse assessed as effect on cure rate at 52 mg/kg/day for 3 days measured on day 6 in presence of 64 mg/kg/day chloroquine; format: functional, organism-based; in short: as §2

## Nc1cccc(-c2csc(NC(=O)CCCCCCC(=O)NO)n2)c1
[1]
  IC50: 0.8 nM
[2]
  IC50: 0.6 nM
[3]
  CC50: 600 nM
[4]
  Activity: <=40%
[5]
  IC50: 10.4 nM
[6]
  Activity: inactive
[7]
  Activity: 0.48%
[8]
  Activity: 0.36%
[9]
  Activity: 0.029%
[10]
  Activity: Non-toxic
[11]
  half-life: > 1 h
[12]
  AUC: 3690 ng·h/mL
[13]
  AUC: 3600 ng·h/mL
[14]
  Activity: 0.64%
[15]
  Activity: 8.8%
[16]
  Activity: 45%
[17]
  Activity: inactive
[18]
  fractional inhibitory concentration index (FICI): 2.1
[19]
  fractional inhibitory concentration index (FICI): 1.5
[20]
  fractional inhibitory concentration index (FICI): 2.1
[21]
  inhibition: Dose-dependent effect
[22]
  Activity: 0.6%
[23]
  Activity: 0.72%
[24]
  Activity: 0.52%
[25]
  Activity: inactive
